Test [1] deals with RAW264.7. Briefly: Inhibition of LPS-induced nitric oxide production in mouse RAW264.7 cells assessed as nitrite accumulation after 20 hrs. It counts as functional, cell-based. The conditions noted are these: RAW264.7, 20 h. The procedure, abridged:
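RAW 264.7 macrophages grown in DMEM with 10% FBS and penicillin-streptomycin at 37 °C, 5% CO2. Plated at 5 × 10⁵ cells/mL in phenol-red-free 10% FBS-DMEM for 24 h, then PBS-washed, refreshed, and given 1 μg/mL LPS ± samples for 20 h. Nitrite in supernatant measured by Griess reaction at 540 nm against a sodium nitrite standard. Inhibition calculated versus vehicle control; IC50 by nonlinear regression. L-NMMA positive control.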

In test [2] the test system is RAW264.7. Put plainly: Cytotoxicity against mouse RAW264.7 cells by MTT assay. The format is cell-based. (Tetrazolium dyes change colour on reduction, which living cells bring about.)
Test [3] has as its system RAW264.7. Briefly: Selectivity index, ratio of CC50 for mouse RAW264.7 cells to IC50 for nitric oxide production in mouse RAW264.7 cells. It counts as functional.

Some results are limits rather than exact numbers.

Usually IC50 stands for the midpoint of a concentration-inhibition curve. For the compound `COc1cc2oc3c(c(=O)c2c(O)c1/C=C/C(C)C)C(C=C(C)C)Oc1cc(O)ccc1-3` (stereo not drawn), the values for the IC50 in test [1] and in test [2] were greater than 60 µM and 46.1 µM, respectively. Also, the “Ratio CC50/IC50” value in test [3] is on record as less than 0.8.
The matching figures for `CC1(C)C=Cc2c(ccc(C(=O)/C=C/c3ccc(O)cc3O)c2O)O1`: 18.8 µM, 59.2 µM and 3.1.
Taken in the same sequence, the figures for `COc1cc2oc(-c3ccc(O)cc3O)c(CC=C(C)C)c(=O)c2c(O)c1/C=C/C(C)C` [ARTOCARPIN] were 18.7 µM, 45.3 µM and 2.4.
Taken in the same sequence, the figures for `CC(C)=CCc1c(O)ccc(C(=O)/C=C/c2ccc(O)cc2O)c1O` [MORACHALCONE A] were 16.4 µM, 58 µM and 3.5.
As to `CC(C)=CCc1c(O)ccc2c1O[C@H](c1ccc(O)cc1O)CC2=O`, the half-maximal inhibitory concentration (IC50) stood at 12.3 µM in test [1] and 47.9 µM in test [2]. Also, in test [3], the “Ratio CC50/IC50” value is 3.9.
For `CNC(=N)NCCC[C@H](N)C(=O)O` [TILARGININE], the IC50 in test [1] was 19.2 µM; in test [2] it was greater than 50 µM. In test [3], the “Ratio CC50/IC50” value was greater than 2.6.
As for `C/C(=C/Cc1c(O)ccc(C(=O)/C=C/c2ccc(O)cc2)c1O)COC(=O)/C=C/c1ccc(O)cc1` [GEMICHALCONE B], the IC50 in test [1] was determined as 9.3 µM; in test [2], 35.1 µM. The “Ratio CC50/IC50” value in test [3] worked out at 3.8.
The matching figures for `CC(C)=CCc1c(O)ccc(C(=O)/C=C/c2ccc(O)cc2)c1O` [ISOBAVACHALCONE]: 6.4 µM, 16.4 µM and 2.6.
Taken in the same sequence, the figures for `COc1cc(/C=C/C(=O)OC/C(C)=C\Cc2c(O)ccc(C(=O)/C=C/c3ccc(O)cc3O)c2O)ccc1O` [GEMICHALCONES C] were 23.9 µM, 37.6 µM and 1.6.
Turning to `CC(C)=CCc1c(O)cc2oc(-c3ccc(O)cc3O)c(CC=C(C)C)c(=O)c2c1O` [CUDRAFLAVONE C], the IC50 in test [1] was found to be 52.3 µM; in test [2], 59.2 µM. In addition, the “Ratio CC50/IC50” value in test [3] came out at 1.1.
Taken in the same sequence, the figures for `CC(C)=CC1Oc2cc(O)ccc2-c2oc3cc4c(c(O)c3c(=O)c21)C=CC(C)(C)O4` (stereo not drawn) [CUDRAFLAVONE A] were 42.1 µM, 42.1 µM and 1.

Source of the values: ChEMBL document CHEMBL1157343, “Prenylated flavonoids from the heartwood of Artocarpus communis with inhibitory activity on lipopolysaccharide-induced nitric oxide production” (J Nat Prod, 2006).
